How the values were obtained:
[1] = (§1) Compound was tested for antiviral activity against HIV-1 resistant to TIBO A-17; type: functional, Human immunodeficiency virus 1
In short: (§2)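 Syncytial plaque assay in duplicate sets on CEM-SS cells made adherent with poly-L-lysine. Virus was the A17 HIV-1 variant, resistant to nonnucleoside RT inhibitors including TIBO, or HIV-2, both from the AIDS Research and Reference Program. Infection was in the presence or absence of compound; syncytial plaques were counted at 30-fold magnification 7 days postinfection. IC50 came from linear regression of percent inhibition against log concentration.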

[2] = (§3) Compound was tested for antiviral activity against matched pairs of HIV-1 resistant to AZT; type: functional, Human immunodeficiency virus 1
In short: (§4)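 Matched clinical pairs of AZT-sensitive and AZT-resistant HIV-1 (C-691/G762 or H-112/G910, depending on compound series) were tested by syncytial plaque assay in duplicate sets on poly-L-lysine-adherent CEM-SS cells. Syncytial plaques were counted at 30-fold magnification 7 days postinfection. IC50 came from regression of percent inhibition versus log concentration, averaged over duplicate experiments.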

HFF = experiment: Visual cytotoxicity scored on HFF cells at a time of HCMV plaque enumeration; type: functional, cell-based; conditions: Homo sapiens
In short: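 Cytotoxicity in stationary HFF cells scored by microscopic inspection of cells not affected by virus, at time of HCMV plaque enumeration, in the plaque-assay plates.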

Human alphaherpesvirus 1 = experiment: Antiviral activity against herpes simplex virus type-1 (HSV-1); type: functional, organism-based
In short: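 BSC-1 cells (10 000/well, MEM(E) + 10% calf serum) incubated overnight, then given drug in quadruplicate plus HSV-1 KOS at 100 pfu/well; 3 days at 37 °C. ELISA with HRP-conjugated rabbit anti-HSV-1 antibody, TMB substrate, stopped with H₂SO₄, absorbance at 450 and 570 nm; IC50 by regression of % absorbance reduction vs log concentration.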

KB = experiment: Inhibition of KB cell growth determined by quadruplicate assays; type: functional, cell-based; conditions: Homo sapiens
In short: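 KB cells seeded at 3000-5000/well, overnight at 37 °C, then compound in quadruplicate at six to eight concentrations for 48 h (about two doublings) in CO₂. Cells fixed in 95% ethanol, stained with 0.1% crystal violet, dye eluted with acidified ethanol and read at 570 nm; IC50 by regression vs log concentration.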

[3] = (§5) Compound was tested for antiviral activity against matched pairs of HIV-1 sensitive to AZT; type: functional, Human immunodeficiency virus 1
CEM-SS [4] = experiment: Cytotoxicity against CEM-SS cells in terms of incorporation of [3H]dThd; type: functional, cell-based; conditions: Homo sapiens
In short: (§6)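 DNA synthesis in CEM-SS cells measured as uptake of [³H]dThd into total acid-precipitable material; results averaged from duplicate experiments.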

Human betaherpesvirus 5 [5] = experiment: Antiviral activity against human cytomegalovirus (HCMV) by plaque reduction assay; type: functional, organism-based
In short: (§7)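 HFF monolayers infected with about 100 pfu/cm² of HCMV Towne (isolate Po); after adsorption, compound in growth medium added to duplicate wells at four to eight concentrations.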

[6] = test system: Human immunodeficiency virus 2; experiment: Compound was tested for antiviral activity against HIV-2; type: functional, organism-based
[7] = test system: Human immunodeficiency virus 1; experiment: Activity against HIV-1 by syncytial plaque assay performed in duplicate using CEM-SS cells; type: functional, organism-based; conditions: Human immunodeficiency virus 1, CEM-SS
In short: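 Syncytial plaque assay: poly-L-lysine-adherent CEM-SS cells infected with HIV-1 strain IIIB with or without compound at selected concentrations; syncytial plaques counted at 30-fold magnification 7 days postinfection; duplicate. IC50 from linear regression of percent inhibition against log concentration.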

[8] = test system: Human immunodeficiency virus 1; experiment: Compound was tested for antiviral activity against HIV-1 sensitive to AZT; type: functional, organism-based; in short: as §4
[9] = test system: Human immunodeficiency virus 1; experiment: as §1; type: functional, organism-based; in short: as §2
[10] = test system: Human immunodeficiency virus 1; experiment: Compound was tested for antiviral activity against HIV-1 resistant to AZT; type: functional, organism-based; in short: as §4
[11] = test system: Human immunodeficiency virus 1; experiment: as §3; type: functional, organism-based; in short: as §4
[12] = test system: Human immunodeficiency virus 1; experiment: as §5; type: functional, organism-based; in short: as §4
CEM-SS [13] = experiment: Compounds were tested for cytotoxicity against CEM-SS cells in terms of incorporation of [3H]dThd; type: functional, cell-based; conditions: Homo sapiens; in short: as §6
CEM-SS [14] = experiment: Compound was tested for activity against HIV-1 by syncytial plaque assay performed in duplicate using CEM-SS cells; type: functional, cell-based; conditions: Homo sapiens
In short: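 CEM-SS cells made adherent with poly-L-lysine, infected with HIV-1 strain IIIB with or without selected compound concentrations; duplicate sets. Syncytial plaques counted at 30-fold magnification 7 days post-infection. Percent inhibition regressed linearly against log concentration to give IC50; zidovudine positive control in all assays. Values averaged over duplicate or triplicate experiments.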

[15] = test system: Human immunodeficiency virus 2; experiment: Compound was tested for antiviral activity against HIV-2
[16] = Compound was tested for antiviral activity against HIV resistant to TIBO A-17; type: functional, Human immunodeficiency virus 1; in short: as §2
Human betaherpesvirus 5 [17] = experiment: Compound was tested for antiviral activity against human cytomegalovirus (HCMV) by plaque reduction assay; type: functional, organism-based; in short: as §7

Structure (SMILES) | IC50 (HFF) [µM] | IC50 (Human alphaherpesvirus 1) [µM] | IC50 (KB) [µM] | IC50 (CEM-SS [4]) [µM] | IC50 (Human betaherpesvirus 5 [5]) [µM] | IC50 [7] [µM] | also measured
Cc1cccc(Cn2c(Cl)nc3cc(Cl)c(Cl)cc32)c1 | > 100 | > 100 | > 100 | > 100 | > 100 | 14 | IC50 [1]: 16 µM; IC50 [2]: 13 µM; IC50 [3]: 37 µM; IC50 [6]: > 30 µM
Cc1cccc(Cn2c(Br)nc3cc(Cl)c(Cl)cc32)c1 | > 100 | – | – | > 100 | > 100 | 3.5 | IC50 [8]: 8.7 µM; IC50 [9]: 17 µM; IC50 [10]: 9 µM; IC50 [6]: 143 µM
O=[N+]([O-])c1cccc(Cn2c(Br)nc3cc(Cl)c(Cl)cc32)c1 | > 100 | – | 150 | > 100 | > 100 | 5.3 | IC50 [11]: 11 µM; IC50 [9]: 1 µM; IC50 [6]: 28 µM; IC50 [12]: 8.7 µM
Cc1cn([C@H]2C[C@H](N=[N+]=[N-])[C@@H](CO)O2)c(=O)[nH]c1=O [ZIDOVUDINE] | – | – | – | – | – | – | IC50 (CEM-SS [13]): 1.9 µM; IC50 (CEM-SS [14]): 0.0026 µM
Clc1cc2nc(Cl)n(Cc3ccccc3Cl)c2cc1Cl | > 100 | > 100 | 156 | 70 | 30 | 15 | IC50 [1]: 13 µM; IC50 [6]: > 30 µM
Fc1ccc(Cn2c(Cl)nc3cc(Cl)c(Cl)cc32)cc1 | > 100 | > 100 | > 100 | > 100 | > 100 | 37 | IC50 [9]: 19 µM; IC50 [15]: > 30 µM
FC(F)(F)c1ccc(Cn2c(Cl)nc3cc(Cl)c(Cl)cc32)cc1 | > 100 | > 100 | > 100 | > 100 | > 100 | > 100 | –
Clc1ccc(Cn2c(Cl)nc3cc(Cl)c(Cl)cc32)cc1 | > 100 | > 100 | > 100 | > 100 | > 100 | – | IC50 [1]: 19 µM; IC50 [2]: 255 µM; IC50 [3]: 30 µM; IC50 (CEM-SS [14]): 9.1 µM; IC50 [6]: > 30 µM
Nc1nc2cc(Cl)c(Cl)cc2n1Cc1cccc(Cl)c1 | > 100 | 70 | 65 | 37 | > 100 | > 30 | –
O=[N+]([O-])c1ccc(Cn2c(Br)nc3cc(Cl)c(Cl)cc32)cc1 | > 100 | – | 40 | > 100 | > 100 | 14 | IC50 [16]: 11 µM; IC50 [2]: 6.9 µM; IC50 [3]: 11 µM; IC50 [6]: 66 µM
FC(F)(F)c1cc(Cn2c(Cl)nc3cc(Cl)c(Cl)cc32)cc(C(F)(F)F)c1 | > 100 | > 100 | > 100 | > 100 | > 100 | > 100 | –
O=[N+]([O-])c1ccc(Cn2c(Cl)nc3cc(Cl)c(Cl)cc32)cc1 | > 100 | > 100 | 183 | 51 | > 100 | 7.8 | –
Clc1cc2nc(Br)n(Cc3ccccc3)c2cc1Cl | > 100 | > 100 | > 100 | > 100 | > 100 | 27 | –
FC(F)(F)c1cc(Cn2c(Br)nc3cc(Cl)c(Cl)cc32)cc(C(F)(F)F)c1 | > 100 | 65 | 70 | > 100 | > 100 | 5.9 | –
Cc1ccc(Cn2c(N)nc3cc(Cl)c(Cl)cc32)cc1 | 32 | 80 | 50 | 40 | 30 | 20 | –
Cc1cccc(Cn2c(N)nc3cc(Cl)c(Cl)cc32)c1 | > 100 | 80 | 65 | 48 | > 100 | 12 | –
CC(C)(C)c1ccc(Cn2c(N)nc3cc(Cl)c(Cl)cc32)cc1 | 32 | 60 | 50 | 27 | 22 | 10 | –
Clc1cc2nc(NC3CC3)n(Cc3ccccc3)c2cc1Cl | 33 | > 100 | 60 | – | – | – | IC50 (Human betaherpesvirus 5 [17]): 18 µM
Clc1ccc(Cn2c(Br)nc3cc(Cl)c(Cl)cc32)cc1Cl | > 100 | > 100 | > 100 | > 100 | > 100 | > 100 | –
Clc1cc2nc(Br)n(Cc3ccccc3Cl)c2cc1Cl | > 10 | > 100 | 78 | 74 | > 10 | 15 | –
FC(F)(F)c1ccc(Cn2c(Br)nc3cc(Cl)c(Cl)cc32)cc1 | > 100 | > 100 | > 100 | > 100 | > 100 | > 100 | –
Nc1nc2cc(Cl)c(Cl)cc2n1Cc1ccc(F)cc1 | 37 | 70 | 70 | 30 | 12 | 32 | –
Nc1nc2cc(Cl)c(Cl)cc2n1Cc1cccc([N+](=O)[O-])c1 | > 100 | > 100 | 65 | 47 | > 100 | 21 | –
Nc1nc2cc(Cl)c(Cl)cc2n1Cc1cccc(C(F)(F)F)c1 | 32 | 60 | 45 | 17 | 32 | > 10 | –
COc1ccc(Cn2c(Br)nc3cc(Cl)c(Cl)cc32)cc1 | > 100 | > 100 | 55 | 60 | > 100 | 6 | –
Nc1nc2cc(Cl)c(Cl)cc2n1Cc1ccc(Cl)cc1 | > 100 | > 100 | 45 | 32 | > 100 | 10 | –
O=[N+]([O-])c1cccc(Cn2c(Cl)nc3cc(Cl)c(Cl)cc32)c1 | > 100 | > 100 | 239 | > 100 | > 100 | 20 | –
FC(F)(F)c1cccc(Cn2c(Cl)nc3cc(Cl)c(Cl)cc32)c1 | > 100 | > 100 | > 100 | > 100 | > 100 | > 100 | –

— ChEMBL document CHEMBL1131326, “Design, synthesis, and antiviral evaluations of 1-(substituted benzyl)-2-substituted-5,6-dichlorobenzimidazoles as nonnucleoside analogues of 2,5,6-trichloro-1-(beta-D-ribofuranosyl)benzimidazole” (J Med Chem, 1998)
